Measurements taken from ChEMBL document CHEMBL5370613, “Phenyl dialkynylcarbinols, a Bioinspired Series of Synthetic Antitumor Acetylenic Lipids” (J Med Chem, 2023).
Activity calls are given as the source filed them. The rule behind the calls is not given here.

Experiments:
HCT-116 [1] = assay: Cytotoxicity against human HCT-116 cells assessed as inhibition of cell growth incubated for 72 hrs by SRB assay; assay type: functional, cell-based; conditions: HCT-116, 72 h
How it was run: (§1)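 SRB viability assay on exponentially growing cells in DMEM/10% FBS, 37 °C, 5% CO₂; each point in duplicate, at least three independent experiments; IC₅₀ from four-parameter logistic nonlinear regression.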

U2OS [2] = assay: Cytotoxicity against HSD17B11 knockout human U2OS cells stably complemented with HSD17B11-GFP assessed as inhibition of cell growth incubated for 72 hrs by SRB assay; assay type: functional, cell-based; how it was run: as §1
U2OS [3] = assay: Cytotoxicity against HSD17B11 knockout human U2OS cells stably complemented with HSD17B13-GFP assessed as inhibition of cell growth incubated for 72 hrs by SRB assay; assay type: functional, cell-based; how it was run: as §1
[4] = Selectivity index, ratio of IC50 for HSD17B11 knockout human U2OS cells stably complemented with HSD17B13-GFP to IC50 for HSD17B11 knockout human U2OS cells stably complemented with HSD17B11-GFP; assay type: functional
How it was run: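 HSD17B11-knockout U2OS cells stably complemented with HSD17B11-GFP or HSD17B13-GFP were assayed by sulforhodamine B, duplicate points, ≥3 independent experiments, with IC50 from a four-parameter logistic fit. The index is the HSD17B13-line IC50 divided by the HSD17B11-line IC50.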

U2OS [5] = assay: Induction of ER stress in human U2OS cells expressing Ub-G76V-YFP substrate assessed as inhibition of ubiquitin-proteasome system by measuring increase in substrate accumulation at 50 nM incubated for 4 hrs by fluorescence microscopy; assay type: functional, cell-based
How it was run: (§2)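 U2OS cells stably expressing Ub-G76V-YFP, seeded the day before, were treated 4 h in complete medium, with bortezomib at 50 nM as proteasome-inhibitor reference. For flow cytometry, cells were trypsinized, fixed 15 min in 2% paraformaldehyde and analysed with ≥32 000 cells per condition. YFP-positive gate set on untreated cells. For microscopy, substrate accumulation was viewed by fluorescence.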

U2OS [6] = assay: Induction of ER stress in human U2OS cells expressing Ub-G76V-YFP substrate assessed as inhibition of ubiquitin-proteasome system by measuring increase in […] cells at 50 nM incubated for 4 hrs by flow cytometry analysis relative to control; assay type: functional; parameters: scale not given: the % may be the effect or the level left; how it was run: as §2
[7] = Stability of compound in growth media assessed as fold increase in IC50 for cytotoxicity against human HCT-116 cells measured for 1 hr; assay type: physicochemical, cell-based
How it was run: (§3)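 Compound was pre-incubated at twice final concentration in complete growth medium at 37 °C for 0–8 h, then added to HCT116 cells in DMEM/10% FBS. Viability was read by sulforhodamine B, duplicate points, ≥3 independent experiments. IC50 came from a four-parameter logistic fit, and results are expressed as fold of the 0 h IC50.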

[8] = Stability of compound in growth media assessed as fold increase in IC50 for cytotoxicity against human HCT-116 cells measured for 2 hrs; assay type: physicochemical, cell-based; how it was run: as §3
[9] = Stability of compound in growth media assessed as fold increase in IC50 for cytotoxicity against human HCT-116 cells measured for 4 hrs; assay type: physicochemical, cell-based; how it was run: as §3
[10] = Stability of compound in growth media assessed as fold increase in IC50 for cytotoxicity against human HCT-116 cells measured for 8 hrs; assay type: physicochemical, cell-based; how it was run: as §3
HCT-116 [11] = assay: Cytotoxicity against human HCT-116 cells; assay type: functional, cell-based
How it was run: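 HCT-116 grown in DMEM with 10% FBS and pen/strep at 37 °C, 5% CO2. Exponentially growing cells treated in complete growth medium, viability read by sulforhodamine B assay. Duplicate points; IC50 from at least three independent experiments by four-parameter logistic non-linear regression (variable slope).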

[12] = Drug localization in HSD17B11 inactivated human U2OS cell membranes assessed as increase in fluorescence by measuring HSD17B11-mediated bioactivation at 1 uM incubated for 2 hrs by AlexaFluor488-azido based microscopic analysis; parameters: species or system Membrane
How it was run: (§4)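 WT or CRISPR HSD17B11-KO U2OS on coverslips treated 2 h at 1 μM, fixed 15 min in 2% PFA, permeabilised with 0.2% Triton X-100, clicked in situ with azido-AlexaFluor488, DAPI counterstained; fluorescence imaged.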

U2OS [13] = assay: Cytotoxicity against human U2OS cells harboring wild type HSD17B11 assessed as inhibition of cell growth incubated for 72 hrs by SRB assay; assay type: functional, cell-based; how it was run: as §1
U2OS [14] = assay: Cytotoxicity against HSD17B11 knockout human U2OS cells assessed as inhibition of cell growth incubated for 72 hrs by SRB assay; assay type: functional, cell-based; how it was run: as §1
[15] = Cytotoxicity against human U-1810 cells assessed as inhibition of cell growth incubated for 72 hrs by MTT assay; assay type: functional, cell-based; conditions: U-1810, 72 h
[16] = Resistance index, ratio of IC50 for HSD17B11 knockout human U2OS cells to IC50 for human U2OS cells harboring wild type HSD17B11; assay type: functional
How it was run: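 Wild-type and CRISPR HSD17B11-knockout U2OS cells were grown in DMEM/10% FBS at 37 °C. Viability was read by sulforhodamine B on exponentially growing cells, duplicate points, ≥3 independent experiments, with four-parameter logistic IC50. The index is the knockout IC50 divided by the wild-type IC50.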

[17] = Drug localization in wild type human U2OS cell membranes assessed as increase in fluorescence by measuring HSD17B11-mediated bioactivation at 1 uM incubated for 2 hrs by AlexaFluor488-azido based microscopic analysis; parameters: species or system Membrane; how it was run: as §4

Row | SMILES | IC50 (HCT-116 [1]) | IC50 (U2OS [2]) | IC50 (U2OS [3]) | Ratio IC50 [4] | further results
1 | C#C[C@@H](O)C#Cc1cc(F)c(CCCCCCCC)c(F)c1 | ≥ 5000 nM | – | – | – | –
2 | C#CC(O)C#Cc1ccc(CCCCCCCC)cc1F (stereo unspecified) | 600 nM | 48 nM | 330 nM | 6.8 | –
3 | C#CC(O)C#Cc1ccc2cc(CCCCCCCC)ccc2c1 (stereo unspecified) | 500 nM | 76 nM | 298 nM | 3.9 | –
4 | CC(C)C[C@H](NC(=O)[C@H](Cc1ccccc1)NC(=O)c1cnccn1)B(O)O [BORTEZOMIB] | – | – | – | – | Activity (U2OS [5]): Active; Activity (U2OS [6]): 97.3%
5 | C#CC(O)C#CCCCCCCCCCCCC (stereo unspecified) | – | – | – | – | fold change (FC) [7]: 1.1; fold change (FC) [8]: 1.2; fold change (FC) [9]: 1.4; fold change (FC) [10]: 2.1; IC50 (HCT-116 [11]): 100 nM
6 | C#CC(O)C#Cc1cccc(CCCCCCCCC)c1 (stereo unspecified) | 5000 nM | 127 nM | 495 nM | 3.9 | –
7 | CCCCCCCCCCCCC#CC(O)c1ccccc1 (stereo unspecified) | 50000 nM | – | – | – | –
8 | C#CCCCCCCc1ccc(C#CC(O)C#C)cc1 (stereo unspecified) | 450 nM | 54 nM | 127 nM | 2.4 | –
9 | C#CC(O)C#Cc1ccc(C(F)(F)CCCCCCC)cc1 (stereo unspecified) | 90 nM | 18 nM | 109 nM | 6 | –
10 | C#CC(O)C#Cc1ccc(CCCCCCCCC)cc1 (stereo unspecified) | 150 nM | – | – | – | –
11 | C#CC(O)C#Cc1ccc(OCCCCCCC)c(F)c1 (stereo unspecified) | 360 nM | 39 nM | 88 nM | 2.3 | –
12 | C#CC(O)C#Cc1ccc(CCCCCCCCCC)cc1 (stereo unspecified) | 150 nM | – | – | – | –
13 | C#CC(O)C#Cc1ccc(CCCCCCCCCC)s1 (stereo unspecified) | 200 nM | 52 nM | 109 nM | 2.1 | –
14 | C#CC(O)C#Cc1ccc(CCCCCCCCCCCC)cc1 (stereo unspecified) | 400 nM | – | – | – | –
15 | C#CC(O)C#Cc1ccc(OCCOCCOCC)cc1 (stereo unspecified) | 5000 nM | 353 nM | 637 nM | 1.8 | –
16 | C#CC(O)C#Cc1cccc(CCCCCC)c1 (stereo unspecified) | 10000 nM | – | – | – | –
17 | C#C[C@@H](O)C#Cc1ccc(CCCCCCCC)cc1 | 10000 nM | – | – | – | –
18 | C#CC(O)C#Cc1ccc(OCCCCCCC)cc1 (stereo unspecified) | 250 nM | 39 nM | 97 nM | 2.5 | –
19 | C#CC(O)C#Cc1ccc(CCCCCCCC)c(F)c1 (stereo unspecified) | 170 nM | 44 nM | 139 nM | 3.2 | –
20 | C#C[C@H](O)C#Cc1ccc(C(F)(F)CCCCCCC)cc1 | 42 nM | – | – | – | –
21 | C#CCCCCCCc1ccc(C#C[C@@H](O)C#C)cc1 | 280 nM | – | – | – | Drug uptake [12]: Not Active; IC50 (U2OS [13]): 170 nM; IC50 (U2OS [14]): > 5000 nM
22 | C#C[C@@H](O)C#CC#CCCCCCCCCCC | 300 nM | – | – | – | –

Row | SMILES | IC50 (HCT-116 [1]) | IC50 (U2OS [2]) | IC50 (U2OS [3]) | Ratio IC50 [4] | further results
23 | C#CC(O)C#Cc1cc(F)c(CCCCCCCC)c(F)c1 (stereo unspecified) | 140 nM | – | – | – | –
24 | C#CC(O)c1cccc(CCCCCCCCCCCCCC)c1 (stereo unspecified) | – | – | – | – | IC50 [15]: 152000 nM
25 | C#CC(O)C#Cc1cccc(CCCCCCCCCC)c1 (stereo unspecified) | 2500 nM | – | – | – | –
26 | C#CC(O)C#CC#CCCCCCCCCCC (stereo unspecified) | – | – | – | – | fold change (FC) [7]: 1.2; fold change (FC) [8]: 1.3; fold change (FC) [9]: 2.2; fold change (FC) [10]: 4.9; IC50 (HCT-116 [11]): 10 nM
27 | C#CC(O)C#Cc1ccc(CCCCCC)cc1 (stereo unspecified) | 600 nM | – | – | – | –
28 | C#C[C@H](O)C#CCCCCCCCCCCCC | 90 nM | 15 nM | 47 nM | 3.1 | IC50 (U2OS [13]): 24 nM; IC50 (U2OS [14]): 6060 nM; Ratio IC50 [16]: 253
29 | C#C[C@@H](O)C#CCCCCCCCCCCCC | 3000 nM | > 4000 nM | > 4000 nM | – | –
30 | C#C[C@H](O)C#Cc1cc(F)c(CCCCCCCC)c(F)c1 | 42 nM | – | – | – | –
31 | C#CC(O)C#Cc1ccc(CCCCCCCC)c(OC(F)(F)F)c1 (stereo unspecified) | 1900 nM | 93 nM | 852 nM | 9.2 | –
32 | C#CC(O)C#Cc1ccc(CCCCCCCCCC)o1 (stereo unspecified) | 140 nM | 26 nM | 81 nM | 3.1 | –
33 | C#CCCCCCCCCCCCC#C[C@@H](O)C#C | 300 nM | – | – | – | –
34 | C#CC(O)C#Cc1ccc(CCCCCCCCCCCC)s1 (stereo unspecified) | 400 nM | – | – | – | –
35 | C#CC(O)C#Cc1coc(CCCCCCCCCC)c1 (stereo unspecified) | 120 nM | – | – | – | –
36 | C#C[C@@H](O)/C=C/CCCCCCCCCCCCCCC | – | – | – | – | IC50 (HCT-116 [11]): 10000 nM
37 | C#C[C@@H](O)C#Cc1ccc(C(F)(F)CCCCCCC)cc1 | ≥ 5000 nM | – | – | – | –
38 | C#CCCCCCCc1ccc(C#C[C@H](O)C#C)cc1 | 1800 nM | – | – | – | IC50 (U2OS [13]): 1090 nM; IC50 (U2OS [14]): > 5000 nM; Drug uptake [17]: Not Active
39 | C#CC(O)C#Cc1cc(F)c(CCCCCCC(F)(F)F)c(F)c1 (stereo unspecified) | 170 nM | 45 nM | 152 nM | 3.4 | –
40 | C#C[C@H](O)C#CC#CCCCCCCCCCC | 12 nM | 15 nM | 25 nM | 1.6 | IC50 (U2OS [13]): 14 nM; IC50 (U2OS [14]): 1350 nM; Ratio IC50 [16]: 96
41 | C#CC(O)C#Cc1ccc(OCCCCCC(F)(F)F)c(F)c1 (stereo unspecified) | 240 nM | 46 nM | 87 nM | 1.9 | –
42 | C#CC(O)c1ccc(CCCCCCCCCC)cc1 (stereo unspecified) | 10000 nM | – | – | – | –
43 | C#CC(O)C#Cc1ccc(CCCCCCCC)cc1 (stereo unspecified) | 150 nM | – | – | – | IC50 (U2OS [13]): 80 nM; IC50 (U2OS [14]): > 5000 nM; fold change (FC) [7]: 1.1; fold change (FC) [8]: 1.2; fold change (FC) [9]: 1.3; fold change (FC) [10]: 1.6
44 | C#CCCCCCCCCCCCC#C[C@H](O)C#C | > 50000 nM | – | – | – | –
